These results are taken from ChEMBL document CHEMBL4038341, “Optimization of Allosteric With-No-Lysine (WNK) Kinase Inhibitors and Efficacy in Rodent Hypertension Models” (J Med Chem, 2017).

The target in data set [1] is T1, Serine/threonine-protein kinase WNK1 (Homo sapiens, UniProt Q9H4A3). In words: Allosteric inhibition of recombinant human N-terminal GST-tagged WNK1 catalytic domain (1 to 491 residues) expressed in baculovirus expression system using fluorescein-labeled OSR1 peptide as substrate after 3 hrs by mobility shift assay.
For data set [2], the target named is T1, Serine/threonine-protein kinase WNK1. In words: Non-competitive inhibition of recombinant human N-terminal GST-tagged WNK1 (1 to 491 residues) expressed in baculovirus expression system using fluorescein-labeled OSR1 peptide as substrate measured every 3 mins from 90 to 250 mins in presence of varying concentration of ATP by Michaelis-Menten plot-based analysis.

Data set [3] deals with Rattus norvegicus. The data set is described as follows: Anti-hypertensive activity in […] rat assessed as induction of natriuresis at 10 mg/kg, po administered as single dose on day 2,3 and 4 measured for 7 hrs post dose. It counts as functional, organism-based. The essentials: (§1)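 Spontaneously hypertensive rats got single ascending oral doses on successive days (vehicle, then 10, 30, then 100 mg kg−1). Urine was collected in metabolic cages over 7 h for volume and sodium and potassium excretion. n = 4 per group, mean ± SEM, one-way ANOVA with Bonferroni post-test versus vehicle.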

Data set [4] relates to Rattus norvegicus. The data set is described as follows: Anti-hypertensive activity in […] rat assessed as induction of diuresis at 10 mg/kg, po administered as single dose on day 2,3 and 4 measured for 7 hrs post dose. Format: functional, organism-based. The essentials:
as §1

Data set [5] deals with T1, Serine/threonine-protein kinase WNK1. The data set is described as follows: Allosteric inhibition of recombinant human N-terminal GST-tagged WNK1 catalytic domain (1 to 491 residues) expressed in baculovirus expression system using fluorescein-labeled OSR1 peptide as substrate after 3 hrs by HTRF assay. (Time-resolved FRET reads energy transfer from a long-lived donor to a nearby acceptor.)

The nature of data set [6]: Equilibrium solubility of compound at pH 6.8. The settings on record: buffer. Format: physicochemical.
Data set [7] can be described thus: Half life in rat liver microsomes. Format: ADME, microsome. (In general: Microsomes from liver hold many membrane-bound enzymes, among them those of drug oxidation.)
For data set [8], the target named is T1, Serine/threonine-protein kinase WNK1. The data set is described as follows: Allosteric inhibition of WNK1 (unknown origin) expressed in HEK293 cells co-expressing flag-OSR1 assessed as reduction in sorbitol-stimulated OSR1 phosphorylation preincubated with compound for 2.5 hrs followed co-administration with sorbitol measured after 1 hr by AlphaLISA assay. Format: cell-based. On the technique in general: Bead proximity is the source of the signal in Alpha formats.

Data set [9] relates to Mus musculus. The data set is described as follows: Anti-hypertensive activity in human WNK1 transgenic FVB mouse assessed as reduction in systolic blood pressure at 30 mg/kg, po via gavage measured every 10 minutes for 15 seconds. It counts as functional, organism-based. The essentials:
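Conscious FVB mice transgenic for human WNK1, fitted with implanted radiotelemetry devices, received single oral doses. Systolic blood pressure was expressed as peak and time-weighted average change against the 24 h pre-dose baseline. Heart rate was also monitored. n = 4 per group, mean ± SEM, two-way ANOVA with Bonferroni post-test versus vehicle. Plasma exposure was measured in a separate cohort (n = 3).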

Data set [10] can be described thus: AUC in Sprague-Dawley rat at 1.5 mg/kg, po measured up to 7 hrs post dose by HPLC analysis. It counts as ADME, organism-based. The arrangement: time < 7 hr, dose 1.5 mg/kg, route oral. The settings on record: in vivo.
Data set [11] is described as follows: Cmax in Sprague-Dawley rat at 1.5 mg/kg, po measured up to 7 hrs post dose by HPLC analysis. It counts as ADME, organism-based. The arrangement: dose 1.5 mg/kg, route oral. The settings on record: in vivo.
Data set [12] can be described thus: Clearance in Sprague-Dawley rat at 0.5 mg/kg, iv measured up to 7 hrs post dose by HPLC analysis. Format: ADME, organism-based. The settings on record: in vivo.
Data set [13] is described as follows: Oral bioavailability in Sprague-Dawley rat at 1.5 mg/kg measured up to 7 hrs post dose by HPLC analysis. It counts as ADME, organism-based. The settings on record: in vivo.
The nature of data set [14]: Plasma concentration in human WNK1 transgenic FVB mouse at 30 mg/kg, po via gavage up to 7 hrs. It counts as ADME, organism-based. The essentials: (§2)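 A separate cohort of human WNK1-overexpressing FVB mice was dosed 30 mg kg−1 p.o. Venous blood samples were taken over time to 7 h for plasma drug concentration. n = 3.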
The nature of data set [15]: Plasma concentration in human WNK1 transgenic FVB mouse at 30 mg/kg, po via gavage at 7 hrs post dose. It counts as ADME, organism-based. The essentials:
as §2

Data set [16] in a line: Ratio of Cp in human WNK1 expressing transgenic FVB mouse at 30 mg/kg, po to IC50 for WNK1 (unknown origin) expressed in HEK293 cells. The essentials: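 Separate PK cohort of FVB mice overexpressing human WNK1, given a single oral dose of 30 mg kg−1 (n = 3); venous blood sampled over time for plasma concentration. Plasma level compared against the cellular IC50 from AlphaLISA readout of WNK-mediated phosphorylation of exogenous OSR1 in HEK293 cells.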

In data set [17] the test system is Rattus norvegicus. The data set is described as follows: Increase in heart rate in […] rat at 100 mg/kg, po measured for 7 hrs post dose. Format: functional, organism-based. The settings on record: tested as the 2H-labelled form.
The test system of data set [18] is Rattus norvegicus. In words: Anti-hypertensive activity in […] rat assessed as reduction in stroke volume at 100 mg/kg, po measured for 7 hrs post dose. The settings on record: tested as the 2H-labelled form. Format: functional, organism-based.
Data set [19] relates to Mus musculus. In words: Anti-hypertensive activity in po dosed human WNK1 transgenic FVB mouse assessed as reduction in blood pressure administered via gavage measured every 10 minutes for 15 seconds after 6 to 12 hrs. Format: functional, organism-based. The settings on record: tested as the 2H-labelled form. The essentials:
(§3)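 Conscious FVB mice overexpressing human WNK1, with implanted radiotelemetry devices, received single oral doses of 10, 30 or 100 mg kg−1. Systolic blood pressure was read as peak and time-weighted average against the 24 h before treatment. n = 4 per group, mean ± SEM, two-way ANOVA with Bonferroni post-test versus vehicle.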

Data set [20] addresses Tyrosine-protein kinase Fer (Homo sapiens) (UniProt P16591). In words: Inhibition of human FER (542 to 822 residues) expressed in bacterial expression system at 10 uM by kinomescan assay. The essentials:
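KINOMEscan panel of 440 human kinases, with test compound screened at a single concentration of 10 μM. Read-out is percent inhibition. Hits above 35% inhibition are flagged.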

Data set [21] deals with Mus musculus. The data set is described as follows: Anti-hypertensive activity in human WNK1 transgenic FVB mouse assessed plasma concentration required for SBP reducing activity at 30 mg/kg, po via gavage measured after 7 hrs. Format: functional, organism-based. The settings on record: tested as the 2H-labelled form. The essentials: as §2
Data set [22] deals with Rattus norvegicus. The data set is described as follows: Anti-hypertensive activity in SHR rat assessed as induction of diuresis administered orally as single dose on day 2,3 and 4 measured for 7 hrs post dose. Format: functional. The settings on record: tested as the 2H-labelled form. The essentials:
as §1

For data set [23], the system named is Rattus norvegicus. In words: Anti-hypertensive activity in […] rat assessed as induction of kaliuresis administered orally as single dose on day 2,3 and 4 measured for 7 hrs post dose. It counts as functional. The settings on record: tested as the 2H-labelled form. The essentials: as §1
Data set [24] has as its system Mus musculus. The data set is described as follows: Anti-hypertensive activity in po dosed human WNK1 transgenic FVB mouse assessed as reduction in blood pressure administered via gavage measured every 10 minutes for 15 seconds after 2 hrs. Format: functional, organism-based. The settings on record: tested as the 2H-labelled form. The essentials:
as §3

For data set [25], the system named is Rattus norvegicus. The data set is described as follows: Anti-hypertensive activity in […] rat assessed as induction of natriuresis administered orally as single dose on day 2,3 and 4 measured for 7 hrs post dose. It counts as functional. The settings on record: tested as the 2H-labelled form. The essentials:
as §1

Data set [26] deals with Rattus norvegicus. The data set is described as follows: Anti-hypertensive activity in […] rat assessed as reduction in total peripheral resistance at 100 mg/kg, po measured for 7 hrs post dose. Format: functional, organism-based. The settings on record: tested as the 2H-labelled form.
In data set [27] the target is Tyrosine-protein kinase BTK (Homo sapiens) (UniProt Q06187). In words: Inhibition of human full length BTK expressed in mammalian expression system at 10 uM by kinomescan assay. The essentials: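 Binding panel of 440 human kinases (KINOMEscan) at a 10 μM screening concentration. Percent inhibition per kinase, with >35% inhibition flagged as significant.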
In data set [28] the test system is Rattus norvegicus. The data set is described as follows: Anti-hypertensive activity in […] rat assessed as reduction in blood pressure at 100 mg/kg, po measured for 7 hrs post dose. It counts as functional, organism-based. The settings on record: tested as the 2H-labelled form.

SMILES strings stand for the structures. Values after ≈ are worked out from the molar mass of the structure shown. Active and inactive are the calls of the source. The calls are words filed in the database; no cut-off is given here. Where only a bound is given, the exact number is not on record here.

T1 sequence (Q9H4A3 whole entry, the tested form may be a part): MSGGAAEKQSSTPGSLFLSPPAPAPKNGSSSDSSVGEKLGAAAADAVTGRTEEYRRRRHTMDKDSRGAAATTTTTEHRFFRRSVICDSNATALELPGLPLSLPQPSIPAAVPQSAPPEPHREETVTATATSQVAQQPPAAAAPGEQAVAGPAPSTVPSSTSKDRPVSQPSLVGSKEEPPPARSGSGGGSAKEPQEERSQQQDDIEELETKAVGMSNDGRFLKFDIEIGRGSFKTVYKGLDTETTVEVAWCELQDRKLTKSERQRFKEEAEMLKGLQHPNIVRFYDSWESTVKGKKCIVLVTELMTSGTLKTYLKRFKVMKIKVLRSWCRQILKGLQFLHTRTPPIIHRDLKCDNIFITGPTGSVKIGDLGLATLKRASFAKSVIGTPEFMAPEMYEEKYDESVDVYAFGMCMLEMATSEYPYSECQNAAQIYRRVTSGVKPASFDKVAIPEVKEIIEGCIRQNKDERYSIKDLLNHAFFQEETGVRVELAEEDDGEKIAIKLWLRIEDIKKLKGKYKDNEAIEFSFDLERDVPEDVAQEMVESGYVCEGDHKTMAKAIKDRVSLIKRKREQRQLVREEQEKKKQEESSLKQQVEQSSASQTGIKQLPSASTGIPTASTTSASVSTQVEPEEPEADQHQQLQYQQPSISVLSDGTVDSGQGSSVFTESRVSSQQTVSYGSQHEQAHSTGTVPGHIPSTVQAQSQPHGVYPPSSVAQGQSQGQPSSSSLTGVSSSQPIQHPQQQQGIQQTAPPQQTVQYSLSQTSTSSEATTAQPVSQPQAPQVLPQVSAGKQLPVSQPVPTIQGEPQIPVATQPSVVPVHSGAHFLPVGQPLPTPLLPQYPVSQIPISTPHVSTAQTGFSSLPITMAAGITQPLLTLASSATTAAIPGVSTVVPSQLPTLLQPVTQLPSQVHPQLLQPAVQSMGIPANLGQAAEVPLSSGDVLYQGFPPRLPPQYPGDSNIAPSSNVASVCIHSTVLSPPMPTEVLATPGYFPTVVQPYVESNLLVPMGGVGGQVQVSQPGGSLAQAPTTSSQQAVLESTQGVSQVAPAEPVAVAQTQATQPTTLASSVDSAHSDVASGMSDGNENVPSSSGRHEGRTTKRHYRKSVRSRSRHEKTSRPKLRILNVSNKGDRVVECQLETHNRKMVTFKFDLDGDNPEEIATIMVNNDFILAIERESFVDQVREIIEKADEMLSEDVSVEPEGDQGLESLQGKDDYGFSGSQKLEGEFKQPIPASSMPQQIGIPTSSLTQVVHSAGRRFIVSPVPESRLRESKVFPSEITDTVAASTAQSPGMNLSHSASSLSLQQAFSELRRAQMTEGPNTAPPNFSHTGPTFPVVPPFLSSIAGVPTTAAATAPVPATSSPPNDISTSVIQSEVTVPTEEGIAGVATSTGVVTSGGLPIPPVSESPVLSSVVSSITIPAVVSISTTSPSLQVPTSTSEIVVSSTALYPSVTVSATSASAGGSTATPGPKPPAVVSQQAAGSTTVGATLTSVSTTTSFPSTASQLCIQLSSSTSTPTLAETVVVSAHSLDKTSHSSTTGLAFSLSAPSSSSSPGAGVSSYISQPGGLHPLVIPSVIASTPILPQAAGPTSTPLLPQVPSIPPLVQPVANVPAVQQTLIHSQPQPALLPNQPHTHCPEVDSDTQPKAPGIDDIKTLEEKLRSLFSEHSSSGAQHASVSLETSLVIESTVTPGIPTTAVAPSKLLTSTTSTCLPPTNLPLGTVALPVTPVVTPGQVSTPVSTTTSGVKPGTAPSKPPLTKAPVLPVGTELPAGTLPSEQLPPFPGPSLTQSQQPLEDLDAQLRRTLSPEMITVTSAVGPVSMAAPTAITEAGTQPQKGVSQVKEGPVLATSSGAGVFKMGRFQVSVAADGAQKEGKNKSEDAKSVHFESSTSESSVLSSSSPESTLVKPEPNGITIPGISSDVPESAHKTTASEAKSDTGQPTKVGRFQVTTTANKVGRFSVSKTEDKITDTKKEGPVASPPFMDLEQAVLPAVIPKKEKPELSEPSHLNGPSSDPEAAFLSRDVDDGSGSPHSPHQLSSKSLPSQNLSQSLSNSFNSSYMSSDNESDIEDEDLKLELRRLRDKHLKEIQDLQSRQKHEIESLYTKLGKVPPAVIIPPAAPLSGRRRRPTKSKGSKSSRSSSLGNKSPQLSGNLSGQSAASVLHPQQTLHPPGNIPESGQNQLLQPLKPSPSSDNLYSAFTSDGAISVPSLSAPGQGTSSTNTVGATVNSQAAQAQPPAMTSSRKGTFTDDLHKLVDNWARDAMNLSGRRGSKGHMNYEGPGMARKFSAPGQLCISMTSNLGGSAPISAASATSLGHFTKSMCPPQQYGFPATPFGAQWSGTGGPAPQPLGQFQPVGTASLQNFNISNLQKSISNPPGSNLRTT
Chain of Tyrosine-protein kinase BTK (Homo sapiens) (Q06187 whole entry): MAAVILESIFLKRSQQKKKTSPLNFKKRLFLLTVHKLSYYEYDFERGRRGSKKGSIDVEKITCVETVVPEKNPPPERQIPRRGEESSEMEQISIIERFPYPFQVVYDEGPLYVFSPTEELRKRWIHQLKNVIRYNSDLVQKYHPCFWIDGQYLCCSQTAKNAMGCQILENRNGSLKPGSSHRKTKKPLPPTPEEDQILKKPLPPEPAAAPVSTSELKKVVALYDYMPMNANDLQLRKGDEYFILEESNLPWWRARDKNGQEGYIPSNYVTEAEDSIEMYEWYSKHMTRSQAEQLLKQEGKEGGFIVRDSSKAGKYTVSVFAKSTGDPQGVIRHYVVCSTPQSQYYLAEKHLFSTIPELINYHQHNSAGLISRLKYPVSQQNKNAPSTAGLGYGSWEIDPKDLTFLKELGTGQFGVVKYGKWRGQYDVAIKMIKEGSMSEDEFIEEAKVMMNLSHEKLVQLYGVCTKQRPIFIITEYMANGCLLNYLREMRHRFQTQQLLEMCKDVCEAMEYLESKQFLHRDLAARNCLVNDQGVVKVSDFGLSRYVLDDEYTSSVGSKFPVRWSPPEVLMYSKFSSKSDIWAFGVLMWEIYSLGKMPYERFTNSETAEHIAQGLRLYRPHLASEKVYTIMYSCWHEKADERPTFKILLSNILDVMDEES
Chain of Tyrosine-protein kinase Fer (Homo sapiens) (P16591 whole entry, looked up, the tested form may be a part): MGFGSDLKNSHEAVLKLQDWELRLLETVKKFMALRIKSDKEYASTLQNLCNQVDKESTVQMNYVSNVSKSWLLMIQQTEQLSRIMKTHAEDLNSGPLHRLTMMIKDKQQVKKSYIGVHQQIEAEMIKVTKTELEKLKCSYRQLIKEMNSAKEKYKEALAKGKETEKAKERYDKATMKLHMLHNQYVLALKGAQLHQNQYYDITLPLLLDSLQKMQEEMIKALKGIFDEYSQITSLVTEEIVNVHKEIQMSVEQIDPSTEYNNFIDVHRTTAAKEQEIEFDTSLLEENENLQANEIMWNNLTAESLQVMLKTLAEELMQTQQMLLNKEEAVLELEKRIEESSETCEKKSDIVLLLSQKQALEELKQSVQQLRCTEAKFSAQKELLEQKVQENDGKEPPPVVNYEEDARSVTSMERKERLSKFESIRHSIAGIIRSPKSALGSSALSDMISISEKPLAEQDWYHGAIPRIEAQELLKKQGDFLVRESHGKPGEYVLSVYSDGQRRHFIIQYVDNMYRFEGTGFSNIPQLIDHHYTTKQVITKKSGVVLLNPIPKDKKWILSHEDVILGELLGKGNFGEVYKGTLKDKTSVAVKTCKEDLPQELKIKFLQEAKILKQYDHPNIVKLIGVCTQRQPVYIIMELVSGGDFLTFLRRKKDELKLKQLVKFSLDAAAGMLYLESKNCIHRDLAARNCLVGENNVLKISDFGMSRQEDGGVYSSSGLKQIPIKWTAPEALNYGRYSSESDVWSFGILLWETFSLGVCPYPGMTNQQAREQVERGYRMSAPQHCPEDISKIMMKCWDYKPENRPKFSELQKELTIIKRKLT

As usually defined, the IC50 is the concentration that gives 50% inhibition. For the molecule `COc1cccc(-c2cc(C(=O)N3CCN(Cc4ccccc4)CC3)c3ccccc3n2)c1`, the half-maximal inhibitory concentration (IC50) in data set [1] is 623 nM.

As usually defined, the Ki is a measure of affinity in units of concentration, obtained from inhibition or displacement. For `COc1cccc(-c2cccc(-n3cc(CNCC4CCCCC4)c4ccccc43)c2)c1`, the concentration for half-maximal inhibition (IC50) in data set [1] turned out to be 162 nM. Further, the inhibition constant (Ki) in [2] came out at 32.4 nM.

Take `N=C(N)NC(=O)c1nc(Cl)c(N)nc1N`: the result in the data set with Rattus norvegicus [3] and in the data set with Rattus norvegicus [4] was Active.

`CNc1nc(-c2cc(C(=O)N3CCN(Cc4ccc(Cl)cc4)CC3)ccn2)cs1`: in data set [1], the IC50 amounted to 106 nM.

Turning to `COc1cccc(-c2cc(-n3cc(CNCC4CCCCC4)c4ccccc43)ccn2)c1`, the IC50 in data set [1] came out at 60 nM.

Regarding `COc1cccc(-c2cc(-n3cc(CNCC4CCCCC4)c4cc(F)ccc43)ccn2)c1`, the IC50 in data set [5] came to 39 nM.

`COc1cccc(-c2cc(C(=O)N3CCN(Cc4ccc(Cl)cc4)CC3)ccn2)c1`: in [1], the IC50 worked out at 971 nM.

With `c1ccc(-c2cccc(-n3cc(CNCC4CCCCC4)c4ccccc43)c2)cc1`, the IC50 in data set [1] amounted to 2140 nM.

The term thermodynamic solubility denotes solubility found after equilibrating the solid with the medium. A word on the half-life: it is the time in which the quantity being followed falls by half. For the molecule `COc1cccc(-c2cc(-n3cc(CNCC(C)C)c4ccccc43)c(C)cn2)c1`, in data set [6], the thermodynamic solubility is 550 µM (≈ 220 µg/mL). In [7], this molecule returned a half-life of 15 min. Also, the half-inhibitory concentration (IC50) in data set [8] is 1390 nM; in data set [1], 95 nM. Also, the result in the data set on Mus musculus [9] was Active.

As usually defined, the AUC is concentration integrated over time. The Cmax is the highest concentration seen after dosing. As usually defined, the clearance is the volume of plasma or blood freed of the substance per unit of time. Read a low clearance as inefficient removal. The bioavailability is the share of a dose that reaches the circulation, judged against a reference dose that is usually intravenous. Lower therefore signals little systemic uptake. Regarding `CNc1nc(-c2ccc3c(c2)CCN3C(=O)c2ccccc2OCc2ccc(Cl)cc2)cs1`, the AUC at 7 h in [10] stood at 0.014 µM·h. In data set [11], this molecule came in with a Cmax of 2 nM. Besides, the 50% inhibitory concentration (IC50) in data set [1] was found to be 420 nM. In data set [12], this molecule showed a clearance of 108 mL/min/kg. The molecule further yielded a bioavailability in data set [13] of 1.4%.

`[2H]C([2H])([2H])Nc1nc(-c2cc(C(=O)N3CCN(Cc4ccc(Cl)cc4)CC3)c(Cl)cn2)cs1`: the concentration at 7 h in data set [14] and in data set [15] was 1000 nM each time. In addition, in [6], the solubility (thermodynamic) worked out at 19 µM (≈ 8.84 µg/mL). The same molecule had a half-life in [7] of 15 min. Besides, the AUC at 7 h in data set [10] worked out at 0.811 µM·h. Besides, the concentration in [11] peaked (Cmax) at 308 nM. The half-inhibitory concentration (IC50) in data set [8] was 589 nM; in [1], 6 nM. The same molecule gave a clearance in data set [12] of 24 mL/min/kg. Also, the bioavailability in data set [13] was 45%. In [16], the Ratio is recorded as 3.

Regarding `COc1cccc(-c2cc(C(=O)N(C)[C@@H]3CCN(Cc4ccc(Cl)cc4)C3)c3ccccc3n2)c1`, in data set [1], the IC50 worked out at 750 nM.

For the molecule `CNc1nc(-c2cc(C(=O)N3CCN(Cc4ccc(Cl)cc4)CC3)c(Cl)cn2)cs1`, the result with Rattus norvegicus [17], in the data set with Rattus norvegicus [18], with Rattus norvegicus [26] and with Rattus norvegicus [28] was Active. This molecule also came in with a thermodynamic solubility in data set [6] of 55 µM (≈ 25.4 µg/mL). Further, the Activity result in the data set on Mus musculus [19], with Rattus norvegicus [22], with Rattus norvegicus [23], with Mus musculus [24] and in the data set on Rattus norvegicus [25] was “Dose-dependent effect” throughout. In addition, the inhibition entry in data set [20] and in data set [27] was “Active” throughout. For the same molecule, the Cp in the data set with Mus musculus [21] was above 2 µM. In data set [7], this molecule had a half-life of 13 min. In [10], the area under the curve (AUC) at 7 h amounted to 0.279 µM·h. The same molecule displayed a peak concentration (Cmax) in data set [11] of 113 nM. Also, the IC50 is 352 nM in [8] and 4 nM in [1]. The same molecule displayed a clearance in data set [12] of 36 mL/min/kg. Besides, the bioavailability in data set [13] is 21%.
